An excerpt weighted towards active compounds, which were near 1.8% of everything screened.
rRNA inh HTS = selective bacterial rRNA inhibition in E. coli; E. coli WT GFP vs humanized-ribosome RFP mutants, fluorescence, 24 h; hits give low values; DMSO median 0, no signal -100; AID 720706; GFP signal change (wild-type ribosome), % (test concentration not listed); 350,000 tested, 1.6% active;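 active means significant combined selectivity score with lowered wild-type GFP, culture density cut under 30%, mutant RFP and density less affected; inactive means any of these conditions unmet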
MT1-MMP act inh = MT1-MMP (human) activation inhibition; P50281; HT1080 RFP-PRO-GFP cells, GFP/RFP ratio fluorescence, overnight; percent of plate control window, DMSO zero; GFP/RFP ratio change, % at 20 µM; 360,000 tested, 0.061% active; AID 651647;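 active means GFP/RFP ratio change of at least 30% with cell ATP level not reduced by more than half and red fluorescence within 50% of control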
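Assay system: HT1080 RFP-PRO-GFP cells. Benchmarks: DMSO vehicle wells and RFP-L50D-GFP reporter cell wells. Times: overnight cell settling, then overnight compound exposure, 37 °C, 5% CO2. Compound: 20 µM single dose, 1% DMSO. Read-out basis: GFP/RFP fluorescence ratio.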
SKN-1 inh = blocks SKN-1 activity in C. elegans | C. elegans VP596 Pgst-4::GFP/RFP ratio, acrylamide-induced, 24 h | inhibition, % at 21.8 µM | 360,000 tested, 0.49% active | AID 624304;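 active means interference check ratio from 0.5 to 1.5 plus GFP to RFP signal ratio inhibition reaching or exceeding a fixed threshold, cut at about 30% in these data, passing the limit was not always enough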
Cneo AK release = Cryptococcus neoformans lysis via adenylate kinase release; 360,000 tested, 0.2% active; lysis activity, % at 15 µM; C. neoformans lysis, adenylate kinase release luminescence, 4 h; normalised: neutral wells 0, clomiphene wells 100;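 active means mean lysis activity across replicates of at least 80%, whatever share of replicates individually reach that level; inactive means mean lysis activity below 80%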
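Material: C. neoformans cells | Amount: Yeast cell density of 5 × 10^6 cells/mL | Medium: Fresh YPD growth medium | Dosing: Single dose | Times: Static 4 h at 37 °C with compound, 1 h detection | Detection: AK luminescence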
DAGLB inhibitor = diacylglycerol lipase beta (human) inhibition. Q8NCG7. 340,000 tested, 0.059% active. AID 504411. HEK293T DAGLB membrane lysate, EnzChek fluorogenic substrate. inhibition, % at 5.17 µM; in the data active means inhibition above about 34%;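 further: 0% = enzyme with vehicle and 100% = wells lacking enzyme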
Target sequence (Q8NCG7 whole entry, looked up): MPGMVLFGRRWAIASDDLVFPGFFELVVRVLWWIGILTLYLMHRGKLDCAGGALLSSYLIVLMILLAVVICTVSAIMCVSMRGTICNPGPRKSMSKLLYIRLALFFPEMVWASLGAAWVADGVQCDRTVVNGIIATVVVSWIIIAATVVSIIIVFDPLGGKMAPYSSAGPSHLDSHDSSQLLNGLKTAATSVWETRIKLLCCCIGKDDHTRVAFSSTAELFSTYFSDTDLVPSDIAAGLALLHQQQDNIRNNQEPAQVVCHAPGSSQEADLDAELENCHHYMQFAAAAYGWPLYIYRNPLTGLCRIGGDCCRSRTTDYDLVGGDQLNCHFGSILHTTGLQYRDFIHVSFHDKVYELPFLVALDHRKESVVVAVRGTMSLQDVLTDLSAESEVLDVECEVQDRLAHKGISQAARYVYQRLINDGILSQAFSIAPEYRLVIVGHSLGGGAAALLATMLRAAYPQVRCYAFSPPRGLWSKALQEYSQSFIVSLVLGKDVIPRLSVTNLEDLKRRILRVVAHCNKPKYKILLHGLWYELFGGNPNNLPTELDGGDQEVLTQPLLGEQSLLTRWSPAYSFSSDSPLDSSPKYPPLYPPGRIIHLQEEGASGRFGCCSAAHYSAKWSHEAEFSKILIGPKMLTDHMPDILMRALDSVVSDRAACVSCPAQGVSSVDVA
iPSC survival up = increases survival of single human iPS cells | hiPSC single-cell survival, ATPlite luminescence; 100% = ROCK inhibitor wells, 0% = DMSO | 360,000 tested, 0.044% active | survival enhancement, % at 20 µM | AID 602274; in the data active means survival enhancement above about 18%;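 further: cells exposed to compounds for 16 hours before the ATP read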
* marks the source's active call; other numbers are inactive results; x = not tested or not shown.

SMILES	rRNA inh HTS	MT1-MMP act inh	SKN-1 inh	Cneo AK release	DAGLB inhibitor	iPSC survival up
COc1cccc(C#Cc2ccc([C@H]3[C@@H](CO)N4C(=O)CN(C(=O)c5ccncc5)C[C@H]34)cc2)c1	1	x	x	x	x	x
COc1ccc(CC(=O)NNC(=S)Nc2ccccc2)cc1Cl	-27*	0	-8	x	1	2
O=C(C[C@H]1CC[C@H]2[C@@H](COC[C@H](O)CN2C(=O)Nc2ccc(Cl)cc2)O1)NCCc1ccncc1	-57	x	x	2	x	x
Cc1cc2oc(C(=O)Nc3ccc(S(=O)(=O)Nc4onc(C)c4C)cc3)cc(=O)c2cc1Cl	-30*	-2	-26	3	5	0
O=C(Nc1ccc([N+](=O)[O-])cc1)c1ccccc1	27	1	37*	-9	-1	-1
C[C@H]1CN([C@@H](C)CO)C(=O)Cc2cc(NS(=O)(=O)c3ccc(F)cc3)ccc2O[C@@H]1CN(C)Cc1ccc(C(=O)O)cc1	-1	x	x	0	x	x
O=C(C[C@H]1C[C@H]2c3cc(NC(=O)NC4CCCCC4)ccc3O[C@H]2[C@H](CO)O1)NC1CCCC1	5	x	x	x	x	x
O=C(NCc1ccc(Cl)cc1)C1C2C=CC3(CN(Cc4cccnc4)C(=O)C13)O2 (stereo not drawn)	-15	2	13	-4	1	-2
COc1cccc(OC)c1C(=O)NC(=S)Nc1ccc2c(c1)Cc1ccccc1-2	3	-1	-5	14	-1	1
COc1ccccc1C#Cc1cnc2c(c1)C(=O)N([C@@H](C)CO)C[C@H](C)[C@@H](CN(C)C)O2	2	x	x	-3	x	x
Cc1sc(-c2ccccn2)nc1OC(=O)c1ccc(Cl)c(Cl)c1	x	3	5	10	-2	19*
CO[C@@H]1CN(C)C(=O)c2cc(NC(=O)C3CCOCC3)ccc2OC[C@H](C)NC[C@@H]1C	1	x	x	102*	x	x
COc1cccc(/C=N/NC(=O)c2[nH]nc3c2CCc2ccccc2-3)c1	-37*	10	-14	1	x	1
CCN(CC)C(=O)CSc1nc2c(sc(=S)n2-c2ccc(C)cc2C)c(=O)[nH]1	-27*	5	2	-1	6	1
O=C(COc1ccc(Br)cc1)NCc1ccccn1	6	3	-3	2	-3	3
C/C=C/c1ccc([C@H]2[C@@H](CO)N3C(=O)CN(C(=O)c4ccc(F)cc4)C[C@@H]23)cc1	0	x	x	x	x	x
COc1ccc(S(=O)(=O)N2CC(=O)Nc3ccccc32)cc1Cl	-33*	-5	6	-1	2	-1
CCN(CC(=O)NC(=O)NCc1ccco1)Cc1ccccc1	3	-3	-6	x	2	0
O=[N+]([O-])c1ccc(OC/C=C2\Oc3ccc([N+](=O)[O-])cc3C2N2CCOCC2)cc1 (stereo not drawn)	x	-2	37*	1	-1	1
Cc1cc(C(=O)N/N=C/c2ccc(-c3cccc(Cl)c3)o2)n[nH]1	-23*	-2	32	-1	0	0
O=C1OC[C@H]2CCCN2C(=O)[C@@H](CC(=O)N(CCO)Cc2ccccc2)C/C=C\C[C@H]1Cc1ccc(F)cc1	-10	0	2	17	-1	-1
C[C@@H](NC(=O)C[C@H]1C[C@@H]2c3cc(NC(=O)C4CCOCC4)ccc3O[C@@H]2[C@@H](CO)O1)c1ccccc1	-3	x	x	-4	x	x
CCOC(=O)c1ccccc1NC(=O)c1cccc2c1C(=O)N(C1CCN(C(=O)OCC)CC1)C2	2	5	-5	0	-1	-1
CCOC(=O)c1c(NC(=O)Cc2cccs2)sc(C(=O)NC2CCCC2)c1C	x	6	-6	2	-10	10
C[C@H]1CN([C@@H](C)CO)C(=O)c2cc(NS(=O)(=O)c3ccc(F)cc3)ccc2O[C@@H]1CN(C)S(=O)(=O)c1ccccc1	3	x	x	105*	x	x
SMILES	rRNA inh HTS	MT1-MMP act inh	SKN-1 inh	Cneo AK release	DAGLB inhibitor	iPSC survival up
Cc1noc(C)c1S(=O)(=O)Nc1ccc2c(c1)C(=O)N([C@H](C)CO)C[C@H](C)[C@@H](CN(C)Cc1ccc3c(c1)OCO3)OCCCC[C@H](C)O2	3	x	x	4	x	x
CCOC(=O)c1cnc2ccc(OC)cc2c1NCc1ccccc1	-36	-9	12	4	-2	0
O=C(NNC(=O)c1cnccn1)c1ccc(Cl)cc1	-39*	2	-13	x	2	-1
S=c1[nH]nc(C(c2ccccc2)C2CCCCC2)o1 (stereo not drawn)	-27*	-1	2	x	13	0
O=C(O)c1ccc(C2NCC(c3ccccc3Cl)c3c2[nH]c2ccccc32)cc1 (stereo not drawn)	-37*	8	5	x	5	0
Cc1cc(C(=O)COC(=O)c2ccc(O)cc2)c(C)n1-c1ccccc1F	-29*	5	-10	x	-2	0
CSc1nc(Cl)cc(Nc2ccccc2N)n1	-23*	2	4	-2	-1	3
CCCNC(=O)C[C@@H]1CC[C@H]2[C@H](COc3ccc(NC(=O)c4cscn4)cc3C(=O)N2C)O1	-1	x	x	x	x	x
C[C@H]1CN([C@@H](C)CO)C(=O)Cc2cc(NS(=O)(=O)c3ccc(F)cc3)ccc2O[C@H]1CN(C)S(=O)(=O)c1ccccc1	2	x	x	-1	x	x
O=C(O)c1ccc(N=Nc2c(O)[nH]c3ccc(Br)cc23)cc1	22	2	3	-2	0	-1
O=C(Cc1cccc(NC(=O)C2CCCN(C(=O)CCc3ccccc3)C2)c1)Nc1cccc(C(=O)N2CCCCC2)c1 (stereo not drawn)	-18*	1	-3	5	-1	0
O=c1c(/C=N/O)c(Nc2ccccc2)nc2ccccn12	-20*	-3	3	0	-1	2
O=C(NCC1CCCCC1)C1CCCN(C(=O)NC2CCCCC2)C1 (stereo not drawn)	x	9	-10	1	0	0
C[C@H]1CN([C@@H](C)CO)C(=O)c2cc(-c3ccncc3)cnc2O[C@@H]1CN(C)C(=O)c1ccc(F)cc1	-1	x	x	4	x	x
CCNC(=S)NNC(=O)c1cc(-c2cccc(OCC)c2)nc2ccccc12	x	6	6	-9	1	-1
Nc1cccc2cc(S(=O)(=O)O)ccc12	16	4	51*	0	0	0
O=[N+]([O-])c1cccc(COc2ccccc2CN2CCOCC2)c1	8	3	0	3	-5	2
COc1ccc(NC(=S)NCc2ccco2)cc1	x	1	-2	x	1	-1
Cc1noc(C)c1NC(=O)N(C)C[C@@H]1Oc2ccc(NC(=O)NC3CCCCC3)cc2C(=O)N([C@@H](C)CO)C[C@@H]1C	1	x	x	1	x	x
O=C(Nc1ccc(Cl)c(Cl)c1)c1ccccc1	-14	0	43*	-3	-4	-3
Cc1sc(NC(=O)C2=COCCO2)nc1-c1ccc(Cl)cc1	3	0	39*	-4	-7	3
CC(=O)NC(=S)NNC(=O)CCc1ccccc1	-24*	2	-2	x	0	2
CC1=C(C(=O)c2ccccc2)C(c2cn(-c3ccccc3)nc2-c2ccc(Cl)cc2)NC(=S)N1 (stereo not drawn)	x	-22	38*	-1	1	-2
O=C(c1cccs1)c1sccc1Cc1ccccc1	-16*	-1	11	-2	-8	5

Screens from PubChem BioAssay.
